Source: ChEMBL document CHEMBL6153049, “Functionalized regioisomers of the natural product phenazines myxin and iodinin as potent inhibitors of Mycobacterium tuberculosis and human acute myeloid leukemia cells” (Eur J Med Chem, 2025)

Assays:
[1] = tested on: Mycobacterium tuberculosis; test: Antimycobacterial activity against drug-sensitive Mycobacterium tuberculosis H37Rv assessed as bacterial growth inhibition measured after 1 week by MABA assay; assay type: functional, organism-based; conditions: 168 h
Method in brief: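 Colonies grown on 7H10+OADC agar at 37 °C, then to mid-log in 7H9+OADC; about 4×10^5 CFU/mL inoculated into 7H9 with escalating compound concentrations. Incubated 37 °C for 1 week, then resazurin (0.6 mM in PBS) mixed 8:5 with 20 % Tween 80 was added and incubated overnight at 37 °C. Fluorescent resorufin read-out gave IC50.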

[2] = tested on: MOLM-13; test: Cytotoxicity against human MOLM-13 cells assessed as inhibition of cell viability measured after 24 hrs by WST-1 assay; assay type: functional, cell-based; conditions: MOLM-13, 24 h
Method in brief: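 MOLM-13 seeded at 30,000 cells/well in RPMI with 10 % FBS, 0.2 mM L-glutamine, penicillin/streptomycin. Compounds dissolved in DMSO; 24 h exposure. Viability read by WST-1. Nuclear morphology checked with Hoechst 33342 after formaldehyde fixation. IC50 from four-parameter regression of WST-1 signal. Cells were mycoplasma-tested.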

[3] = Cytotoxicity against rat NRK cells assessed as inhibition of cell viability measured after 24 hrs by WST-1 assay; assay type: toxicity, cell-based
Method in brief: (§1)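 NRK and H9c2 seeded at 5000 cells/well in DMEM with 10 % FBS, 0.2 mM L-glutamine, penicillin/streptomycin. Compounds dissolved in DMSO; 24 h exposure. Viability read by WST-1. Hoechst 33342 nuclear morphology was checked after fixation. IC50 from four-parameter regression of WST-1 signal. Cells were mycoplasma-tested.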

[4] = Cytotoxicity against rat H9c2 cells assessed as inhibition of cell viability measured after 24 hrs by WST-1 assay; assay type: toxicity, cell-based; method in brief: as §1

Row | Structure (SMILES) | IC50 [1] [µM] | IC50 [2] [µM] | IC50 at 24 h [3] [µM] | IC50 at 24 h [4] [µM]
1 | CCOC(=O)COc1cc(OCC(=O)OCC)c2c(c1)[n+]([O-])c1ccccc1[n+]2[O-] | 2.88 | 2 | > 200 | > 200
2 | COc1cc2c(cc1O)[n+]([O-])c1ccccc1[n+]2[O-] | 11.1 | > 100 |  | 
3 | [O-][n+]1c2cccc(O)c2[n+]([O-])c2cccc(O)c21 | 0.17 | 2 | > 50 | > 50
4 | CCOCOc1cc(OC)c2c(c1)[n+]([O-])c1ccccc1[n+]2[O-] | 0.06 | 5.1 | > 25 | > 25
5 | CC(=O)Oc1cc(OC(C)=O)c2c(c1)[n+]([O-])c1ccccc1[n+]2[O-] | 5 | 35 |  | 
6 | COc1cccc2c1[n+]([O-])c1cccc(O)c1[n+]2[O-] | 0.014 | 1.4 | 77 | 46
7 | [O-][n+]1c2ccccc2[n+]([O-])c2c(O)cc(O)cc21 | 0.56 | 11 |  | 
8 | COc1cc(OC(C)=O)c2c(c1)[n+]([O-])c1ccccc1[n+]2[O-] | 0.08 | 6.5 | 36 | 55
9 | CC(=O)Oc1cc(O)c2c(c1)[n+]([O-])c1ccccc1[n+]2[O-] | 0.85 | 16 |  | 
10 | CCOC(=O)COc1cc(OC)cc2c1[n+]([O-])c1ccccc1[n+]2[O-] | 2.41 | 1.4 | 14 | 19
11 | COc1cccc2c1[n+]([O-])c1ccccc1[n+]2[O-] | 0.04 | 1.4 | 32 | 12
12 | COc1cc(O)c2c(c1)[n+]([O-])c1ccccc1[n+]2[O-] | 0.05 | 3.8 | 38 | 81
13 | COc1cc(O)cc2c1[n+]([O-])c1ccccc1[n+]2[O-] | 1.91 | > 100 | > 100 | > 200
14 | CCOc1cc(O)c2c(c1)[n+]([O-])c1ccccc1[n+]2[O-] | 0.04 | 2 | 87 | 103
15 | COc1cc(OC)c2c(c1)[n+]([O-])c1ccccc1[n+]2[O-] | 0.12 | 6 | 46 | 108
16 | CCOCOc1cc(O)c2c(c1)[n+]([O-])c1ccccc1[n+]2[O-] | 0.02 | 3.8 | > 25 | > 25
17 | [O-][n+]1c2ccccc2[n+]([O-])c2c(O)cccc21 | 0.26 | 11 | 79 | > 100
18 | CCOC(=O)COc1cc(OC)c2c(c1)[n+]([O-])c1ccccc1[n+]2[O-] | 0.25 | 10 |  | 
19 | COCOc1cc(O)c2c(c1)[n+]([O-])c1ccccc1[n+]2[O-] | 0.11 | 5.2 | > 100 | > 50
20 | CCOC(=O)COc1cc(O)c2c(c1)[n+]([O-])c1ccccc1[n+]2[O-] | 0.17 | 5.7 | 194 | 89
21 | [O-][n+]1c2ccccc2[n+]([O-])c2cc(O)c(O)cc21 | > 50 | > 50 |  | 
